In experiment [1] the test system is Mycobacterium tuberculosis. The experiment can be described thus: Antimycobacterial activity against wild type Mycobacterium tuberculosis H37Rv ATCC 27294 after 2 weeks. Particulars: 336 h. The format is functional. Put shortly:
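Aerobic MIC99: Mtb H37Rv grown to OD 0.5 in 7H9 broth with 0.05% Tween 80, 0.2% glycerol, ADC; diluted 1:1000. Compounds from DMSO stocks, 2-fold series giving 8 dilutions (1000 μM – 7.8 μM). 2 weeks at 37°C, growth read macroscopically; MIC99 = concentration preventing 99% growth. Three independent determinations.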

The subject of experiment [2] is Mycobacterium tuberculosis. The experiment can be described thus: Antimycobacterial activity against wild type Mycobacterium tuberculosis H37Rv NRP-2 stage after 3 weeks under anaerobic condition. Type of experiment: functional. Put shortly: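 Early-log Mtb in glycerol-free Dubos broth diluted 100-fold, sealed tubes (headspace ratio 0.5), stirred 180 rpm 20 days to NRP-2 (methylene blue reference). Cells exposed to two-fold drug dilutions (1.95-500 μM) with DMSO control, anaerobically at 37°C for 7 days. Washed thrice, serially diluted, spotted on 7H11 agar; after 3 weeks at 37°C, MAC = 90% reduction in visible growth.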

Experiment [3] concerns Mycobacterium tuberculosis. Nature of the experiment: Ratio of Kcat/Km for Mycobacterium tuberculosis F420-dependent nitroreductase by Michaelis-Menten equation. Set-up: unit not given here. In a few lines:
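MBP-tagged Rv3547 (Ddn) expressed in E. coli (300 μM IPTG, 37 °C), amylose-affinity purified. F420H2 made enzymatically with Mtb FGD1, which was heat-inactivated (55°C, 15 min) and removed by ultrafiltration. Reactions in phosphate buffer pH 7.4, 50 μM F420, 0.6 μM enzyme, varying nitroimidazole concentrations, 25°C. Initial rates from absorbance gain at 400 nm (ε400 = 25.71 mM−1 cm−1).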

≈ marks a conversion by molar mass, not a printed value.

With `O=[N+]([O-])c1cn2c(n1)OC[C@@H](OCc1ccc(OC(F)(F)F)cc1)C2` [PRETOMANID], the MIC (usually the smallest concentration in the dilution series that meets the test's criterion for growth inhibition) in experiment [1] came out at 0.8 µM (≈ 0.287 µg/mL). In experiment [2], the MAC turned out to be 8 µM. In addition, in experiment [3], the kcat/Km turned out to be 0.145.

`Cc1ncc([N+](=O)[O-])n1CCO` [METRONIDAZOLE]: the MIC in experiment [1] was above 300 µM. For the same compound, the MAC in experiment [2] was 62.5 µM.

For `O=[N+]([O-])c1cnc2n1C[C@H](O)CO2`, the MIC in experiment [1] stood at 12.5 µM (≈ 2.31 µg/mL). The MAC in experiment [2] was 125 µM. Further, the kcat/Km in experiment [3] is 0.003.

`Cc1nc([N+](=O)[O-])cn1CCO` returned an MIC in experiment [1] above 300 µM. The compound also returned an MAC in experiment [2] above 500 µM.

For `O=[N+]([O-])c1cn2c(n1)C=C[C@@H](OCc1ccc(OC(F)(F)F)cc1)C2`, the MIC in experiment [1] worked out at 25 µM (≈ 8.88 µg/mL). In experiment [2], this compound returned an MAC of 62.5 µM. Besides, the kcat/Km in experiment [3] was 0.0476.

As for `COc1nc([N+](=O)[O-])cn1CCOCc1ccc(OC(F)(F)F)cc1`, the MIC in experiment [1] turned out to be 6.25 µM (≈ 2.26 µg/mL). Also, the MAC in experiment [2] is 250 µM. The kcat/Km in experiment [3] amounted to 0.03.

In experiment [1], `O=[N+]([O-])c1cn2c(n1)OC[C@@H](O)C2` displayed an MIC above 100 µM. Further, the MAC in experiment [2] stood at 250 µM. In addition, the kcat/Km in experiment [3] turned out to be 0.005.

In turn, `Cc1ncc([N+](=O)[O-])n1CCOCc1ccc(OC(F)(F)F)cc1` returned an MIC in experiment [1] above 145 µM. The same compound yielded an MAC in experiment [2] of 250 µM. The kcat/Km in experiment [3] amounted to 0.005.

Consider `O=[N+]([O-])c1cnc2n1C[C@H](O)CC2`, for which the MIC in experiment [1] was above 100 µM. Also, the MAC in experiment [2] is above 500 µM.

In experiment [1], `CO[C@@H]1COc2nc([N+](=O)[O-])cn2C1` gave an MIC above 125 µM. In experiment [2], the MAC amounted to 250 µM. Besides, the kcat/Km in experiment [3] was determined as 0.0079.

In experiment [1], `FC(F)(F)Oc1ccc(CO[C@@H]2COc3nccn3C2)cc1` returned an MIC above 160 µM. The compound also showed an MAC in experiment [2] above 500 µM.

Compound `COc1ncc([N+](=O)[O-])n1CCO` came in with an MIC in experiment [1] above 100 µM. This compound also had an MAC in experiment [2] above 500 µM.

Regarding `Cc1nc([N+](=O)[O-])cn1CCOCc1ccc(OC(F)(F)F)cc1`, the MIC in experiment [1] is above 145 µM. Further, the MAC in experiment [2] is above 500 µM.

Turning to `O=[N+]([O-])c1cnc2n1C[C@H](OCc1ccc(OC(F)(F)F)cc1)CO2`, the MIC in experiment [1] was found to be 4 µM (≈ 1.44 µg/mL). Moreover, the MAC in experiment [2] was found to be 31.25 µM. The kcat/Km in experiment [3] was found to be 0.0817.

As to `O=[N+]([O-])c1cnc2n1C[C@@H](O)CC2`, in experiment [1], the MIC is above 100 µM. The MAC in experiment [2] was above 100 µM.

For `O=[N+]([O-])c1cn2c(n1)CC[C@@H](OCc1ccc(OC(F)(F)F)cc1)C2`, 25 µM (≈ 8.93 µg/mL) was the least that counted as inhibitory in experiment [1] (MIC). Moreover, the MAC in experiment [2] came out at 250 µM. In experiment [3], the kcat/Km amounted to 0.0235.

The record behind these values is ChEMBL document CHEMBL1140917, “Structure-activity relationships of antitubercular nitroimidazoles. 1. Structural features associated with aerobic and anaerobic activities of 4- and 5-nitroimidazoles” (2009).
